Results published in ChEMBL document CHEMBL1143019, “Hybrid molecules of estrone: new compounds with potential antibacterial, antifungal, and antiproliferative activities” (2007).
Converted amounts (≈) assume the structure as drawn.

What was measured:
Mycobacterium kansasii [1] = test: Antimicrobial activity against Mycobacterium kansasii My 6509/96 after 14 days; type: functional; conditions: 336 h
How it was run: (§1)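 Run in Šula semisynthetic liquid medium containing bovine serum. Compounds added as DMSO solutions at final concentrations of […]. Each strain was also inoculated onto Löwenstein–Jensen medium to control inoculum sterility and growth.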

Mycobacterium kansasii [2] = test: Antimicrobial activity against Mycobacterium kansasii My 235/80 after 21 days; type: functional; conditions: 504 h; how it was run: as §1
Mycobacterium kansasii [3] = test: Antimicrobial activity against Mycobacterium kansasii My 6509/96 after 21 days; type: functional; conditions: 504 h; how it was run: as §1
K562 = test: Antiproliferative activity against human K562 cells after 72 hrs; type: functional; conditions: K562, 72 h
How it was run: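 About 10,000 suspension cells per well in RPMI 1640 with 10% heat-inactivated FBS and penicillin/streptomycin, without HEPES. Exposed to 10 concentrations for 72 h at 37 °C in humidified 5% CO₂. Wells diluted 1:50 in CASYTON and counted electronically, each result the mean of three successive counts. GI50 is where the concentration–response curve crosses 50% of control cell count.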

HeLa = test: Cytotoxicity against human HeLa cells after 72 hrs; type: functional; conditions: for CC50: Homo sapiens, HeLa, 72 h
How it was run: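 About 10,000 cells per well in RPMI 1640 were preincubated 48 h without compound. The 10 test concentrations were then applied onto the monolayers and incubated 72 h at 37 °C in humidified 5% CO₂. Monolayers fixed with glutaraldehyde, stained with 0.05% methylene blue, and eluted with 0.33 N HCl; optical density measured at 630 nm.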

[4] = system: Mycobacterium tuberculosis; test: Antimicrobial activity against Mycobacterium tuberculosis My 331/88 after 14 days; type: functional; conditions: 336 h
Mycobacterium kansasii [5] = test: Antimicrobial activity against Mycobacterium kansasii My 235/80 after 14 days; type: functional; conditions: 336 h; how it was run: as §1
Mycobacterium kansasii [6] = test: Antimicrobial activity against Mycobacterium kansasii My 6509/96 after 7 days; type: functional; conditions: 168 h; how it was run: as §1
Mycobacterium kansasii [7] = test: Antimicrobial activity against Mycobacterium kansasii My 235/80 after 7 days; type: functional; conditions: 168 h; how it was run: as §1
[8] = system: Mycobacterium tuberculosis; test: Antimicrobial activity against Mycobacterium tuberculosis My 331/88 after 21 days; type: functional; conditions: 504 h
Mycobacterium avium [9] = test: Antimicrobial activity against Mycobacterium avium My 330/88 after 14 days; type: functional; conditions: 336 h
Mycobacterium avium [10] = test: Antimicrobial activity against Mycobacterium avium My 330/88 after 21 days; type: functional; conditions: 504 h
L929 = test: Antiproliferative activity against mouse L929 cells after 72 hrs; type: functional; conditions: L929, 72 h
How it was run: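 About 10,000 adherent cells per well in RPMI 1640 with 10% heat-inactivated FBS and penicillin/streptomycin, without HEPES. Exposed to 10 concentrations for 72 h at 37 °C in humidified 5% CO₂. Monolayers fixed with glutaraldehyde, stained 15 min with 0.05% methylene blue, and eluted with 0.33 N HCl; OD read at 630 nm. GI50 derived from dose–response curves relative to control.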

Candida albicans [11] = test: Antifungal activity against Candida albicans ATCC 44859 after 48 hrs; type: functional; conditions: ATCC 44859, 48 h
How it was run: (§2)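 Modified NCCLS M27-A broth microdilution with clinical isolates subcultured on Sabouraud dextrose agar. Suspensions diluted 1:50 in RPMI 1640 to give a final inoculum of 0.5–2.5×10³ CFU/mL for yeasts or 0.5–5×10⁴ CFU/mL for molds. The RPMI had L-glutamine, no bicarbonate, and 0.165 M MOPS to pH 7.0. Twofold dilutions from 250 to 0.49. Plates held at 35 °C, humid, without agitation. MIC is the lowest concentration giving ≥80% inhibition versus drug-free control, read at 24 and 48 h.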

Pichia kudriavzevii [12] = test: Antifungal activity against Candida krusei E28 after 24 hrs; type: functional; how it was run: as §2
Trichophyton benhamiae [13] = test: Antifungal activity against Trichophyton mentagrophytes 445 after 72 hrs; type: functional, Arthroderma benhamiae
How it was run: (§3)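 Same modified M27-A microdilution with the mold inoculum of 0.5–5×10⁴ CFU/mL. Medium was RPMI 1640 with L-glutamine, no bicarbonate, and 0.165 M MOPS at pH 7.0. Twofold dilutions from 250 to 0.49. Incubated at 35 °C in a humid atmosphere.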

Aspergillus fumigatus [14] = test: Antifungal activity against Aspergillus fumigatus 231 after 48 hrs; type: functional; how it was run: as §2
Trichosporon beigelii [15] = test: Antifungal activity against Trichosporon beigelii 1188 after 48 hrs; type: functional; how it was run: as §2
Nakaseomyces glabratus [16] = test: Antifungal activity against Candida glabrata 20/I after 48 hrs; type: functional; how it was run: as §2
Candida albicans [17] = test: Antifungal activity against Candida albicans ATCC 44859 after 24 hrs; type: functional; conditions: ATCC 44859, 24 h; how it was run: as §2
Lichtheimia corymbifera [18] = test: Antifungal activity against Absidia corymbifera 272 after 48 hrs; type: functional; how it was run: as §2
Trichophyton benhamiae [19] = test: Antifungal activity against Trichophyton mentagrophytes 445 after 120 hrs; type: functional, Arthroderma benhamiae; how it was run: as §3
Candida tropicalis [20] = test: Antifungal activity against Candida tropicalis 156 after 24 hrs; type: functional; how it was run: as §2
Pichia kudriavzevii [21] = test: Antifungal activity against Candida krusei E28 after 48 hrs; type: functional; how it was run: as §2
Nakaseomyces glabratus [22] = test: Antifungal activity against Candida glabrata 20/I after 24 hrs; type: functional; how it was run: as §2
Aspergillus fumigatus [23] = test: Antifungal activity against Aspergillus fumigatus 231 after 24 hrs; type: functional; how it was run: as §2
Lichtheimia corymbifera [24] = test: Antifungal activity against Absidia corymbifera 272 after 24 hrs; type: functional; how it was run: as §2
Candida tropicalis [25] = test: Antifungal activity against Candida tropicalis 156 after 48 hrs; type: functional; how it was run: as §2
Trichosporon beigelii [26] = test: Antifungal activity against Trichosporon beigelii 1188 after 24 hrs; type: functional; how it was run: as §2

| Compound | MIC (Mycobacterium kansasii [1]) [µM] | MIC (Mycobacterium kansasii [2]) [µM] | GI50 (K562) [µg/mL] | CC10 (HeLa) [µg/mL] | CC50 (HeLa) [µg/mL] | MIC [4] [µM] | MIC (Mycobacterium kansasii [5]) [µM] | MIC (Mycobacterium kansasii [6]) [µM] | MIC (Mycobacterium kansasii [7]) [µM] | MIC [8] [µM] | MIC (Mycobacterium avium [9]) [µM] | GI50 (L929) [µg/mL] | MIC (Candida albicans [11]) [µM] | MIC (Pichia kudriavzevii [12]) [µM] | MIC (Aspergillus fumigatus [14]) [µM] | MIC (Trichosporon beigelii [15]) [µM] | MIC (Nakaseomyces glabratus [16]) [µM] | MIC (Candida albicans [17]) [µM] | MIC (Lichtheimia corymbifera [18]) [µM] | MIC (Candida tropicalis [20]) [µM] | other results |
| --- | --- | --- | --- | --- | --- | --- | --- | --- | --- | --- | --- | --- | --- | --- | --- | --- | --- | --- | --- | --- | --- |
| Sc1nnnn1-c1ccc(Cl)cc1 | 500 (≈ 106 µg/mL) | > 500 | 42.6 (≈ 200 µM) | 26.4 (≈ 124 µM) | 48.9 (≈ 230 µM) | 500 (≈ 106 µg/mL) | > 500 | 250 (≈ 53.2 µg/mL) | 500 (≈ 106 µg/mL) | > 500 | > 500 | > 50 | – | – | – | – | – | – | – | – | MIC (Mycobacterium kansasii [3]): > 500 µM; MIC (Mycobacterium avium [10]): > 500 µM |
| Cc1ccc(-n2nnnc2SCCCCCCCOc2ccc3c(c2)CC[C@@H]2[C@@H]3CC[C@]3(C)C(=O)CC[C@@H]23)cc1 | – | > 500 | > 50 | 28.7 (≈ 51.4 µM) | > 50 | 500 (≈ 279 µg/mL) | > 500 | – | – | > 500 | > 500 | > 50 | > 250 | > 250 | > 250 | > 250 | > 250 | > 250 | > 250 | > 250 | MIC (Trichophyton benhamiae [13]): > 250 µM; MIC (Trichophyton benhamiae [19]): > 250 µM; MIC (Pichia kudriavzevii [21]): > 250 µM; MIC (Nakaseomyces glabratus [22]): > 250 µM; MIC (Aspergillus fumigatus [23]): 250 µM (≈ 140 µg/mL); MIC (Lichtheimia corymbifera [24]): > 250 µM; MIC (Candida tropicalis [25]): > 250 µM; MIC (Trichosporon beigelii [26]): > 250 µM |
| C[C@@H]1[C@H](O)[C@@H](C)/C=C/C=C/C=C/C=C/C=C/C=C/C=C/[C@H](O[C@@H]2O[C@H](C)[C@@H](O)[C@H](N)[C@@H]2O)C[C@@H]2O[C@](O)(C[C@@H](O)C[C@@H](O)[C@H](O)CC[C@@H](O)C[C@@H](O)CC(=O)O[C@H]1C)C[C@H](O)[C@H]2C(=O)O [AMPHOTERICIN B] | – | – | – | – | – | – | – | – | – | – | – | – | 0.07 (≈ 0.0647 µg/mL) | 0.14 (≈ 0.129 µg/mL) | 0.27 (≈ 0.25 µg/mL) | 2.16 (≈ 2 µg/mL) | 0.14 (≈ 0.129 µg/mL) | 0.02 (≈ 0.0185 µg/mL) | 2.16 (≈ 2 µg/mL) | 0.07 (≈ 0.0647 µg/mL) | MIC (Pichia kudriavzevii [21]): 0.14 µM (≈ 0.129 µg/mL); MIC (Nakaseomyces glabratus [22]): 0.04 µM (≈ 0.037 µg/mL); MIC (Aspergillus fumigatus [23]): 0.27 µM (≈ 0.25 µg/mL); MIC (Lichtheimia corymbifera [24]): 1.08 µM (≈ 0.998 µg/mL); MIC (Candida tropicalis [25]): 0.07 µM (≈ 0.0647 µg/mL); MIC (Trichosporon beigelii [26]): 1.08 µM (≈ 0.998 µg/mL) |
| Sc1nnnn1-c1ccccc1 | > 500 | > 500 | > 50 | 40 (≈ 224 µM) | > 50 | > 500 | > 500 | > 500 | > 500 | > 500 | > 500 | > 50 | – | – | – | – | – | – | – | – | MIC (Mycobacterium kansasii [3]): > 500 µM; MIC (Mycobacterium avium [10]): > 500 µM |
| Clc1ccc(-n2nnnc2SCc2ccccc2)cc1 | 16 (≈ 4.84 µg/mL) | – | > 50 | 5 (≈ 16.5 µM) | 50 (≈ 165 µM) | 16 (≈ 4.84 µg/mL) | 32 (≈ 9.69 µg/mL) | 16 (≈ 4.84 µg/mL) | 16 (≈ 4.84 µg/mL) | – | 62.5 (≈ 18.9 µg/mL) | 16.7 (≈ 55.2 µM) | > 250 | > 250 | 62.5 (≈ 18.9 µg/mL) | > 250 | > 250 | > 250 | > 250 | > 250 | MIC (Trichophyton benhamiae [13]): 31.3 µM (≈ 9.48 µg/mL); MIC (Trichophyton benhamiae [19]): 62.5 µM (≈ 18.9 µg/mL); MIC (Pichia kudriavzevii [21]): > 250 µM; MIC (Nakaseomyces glabratus [22]): > 250 µM; MIC (Aspergillus fumigatus [23]): 62.5 µM (≈ 18.9 µg/mL); MIC (Lichtheimia corymbifera [24]): > 250 µM; MIC (Candida tropicalis [25]): > 250 µM; MIC (Trichosporon beigelii [26]): > 250 µM |
